Results as given in PMC5055850 (Bioorganic & medicinal chemistry, 2016).
Like-named read-outs stand apart in the source and are kept apart here.

How the values were obtained:
Assay type in all cases: cell-based
[1] = molecular target: T1, FPR2 (Homo sapiens, UniProt P25090); test: Ca2+ flux assay in FPR2-HL60 cells; conditions: for Emax: read-out: FPR2-HL60 Efficacy; for EC50: HL-60 cells transfected with FPR2
T1 sequence (P25090 1-351): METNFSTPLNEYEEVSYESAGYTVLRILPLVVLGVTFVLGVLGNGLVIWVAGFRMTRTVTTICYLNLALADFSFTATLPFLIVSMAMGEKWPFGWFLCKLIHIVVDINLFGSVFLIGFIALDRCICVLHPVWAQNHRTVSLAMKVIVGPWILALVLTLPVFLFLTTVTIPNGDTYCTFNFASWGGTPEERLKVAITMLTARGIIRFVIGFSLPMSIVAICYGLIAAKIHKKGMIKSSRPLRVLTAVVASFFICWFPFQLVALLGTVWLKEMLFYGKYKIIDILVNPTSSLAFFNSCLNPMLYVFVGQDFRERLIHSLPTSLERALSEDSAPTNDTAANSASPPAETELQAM
Method in brief: (§1)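 FPR1-, FPR2- or FPR3-transfected HL-60 cells grown in RPMI 1640 with 10% heat-inactivated FCS, 10 mM HEPES and G418 (1 mg/mL). Cells loaded with Fluo-4 AM (1.25 µg/mL final) for 30 min at 37 °C in the dark, then 2 × 10^5 cells/well. Fluorescence (ex 485/em 538 nm) read every 5 s for 240 s at room temperature. Peak rise over baseline normalized to 5 nM fMLF (FPR1) or 5 nM WKYMVm (FPR2, FPR3). EC50 from 5–6-point nonlinear fits, three independent experiments.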

[2] = molecular target: T2, FPR3 (Homo sapiens, UniProt P25089); test: Ca2+ flux assay in FPR3-HL60 cells; conditions: for FPR3-HL60 Efficacy: % of the response induced by 5 nM WKYMVm
T2 sequence (P25089 1-353): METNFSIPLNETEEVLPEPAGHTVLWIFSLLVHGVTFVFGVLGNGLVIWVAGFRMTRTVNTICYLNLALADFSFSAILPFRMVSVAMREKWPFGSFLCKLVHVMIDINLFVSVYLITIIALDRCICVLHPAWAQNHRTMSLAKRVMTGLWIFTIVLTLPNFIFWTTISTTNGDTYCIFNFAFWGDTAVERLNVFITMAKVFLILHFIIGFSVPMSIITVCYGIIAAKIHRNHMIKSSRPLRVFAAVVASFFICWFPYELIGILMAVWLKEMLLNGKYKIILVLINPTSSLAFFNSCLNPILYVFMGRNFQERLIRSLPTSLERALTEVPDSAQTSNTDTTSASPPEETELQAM
Method in brief: as §1

[3] = test system: human neutrophils; test: Cell migration; conditions: Neutrophil, 1 h, read-out: EC50 in migration assay
Method in brief: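 Human neutrophils at 2 × 10^6 cells/mL in HBSS with 2% FBS, placed above a 5.0 µm polycarbonate membrane. Lower wells held test compound, DMSO (negative control) or 1 nM fMLF (positive control). Migration ran 60 min at 37 °C, 5% CO2. Migrated cells counted by ATP luminescence against neutrophil standard curves and expressed as % of spontaneous migration. EC50 from 5–6-point nonlinear fits; mean ± SD, three donors.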

[4] = molecular target: T3, FPR1 (Homo sapiens, UniProt P21462); test: Ca2+ flux assay in FPR1-HL60 cells; conditions: for Emax: read-out: FPR1-HL60 Efficacy
T3 sequence (P21462 1-350): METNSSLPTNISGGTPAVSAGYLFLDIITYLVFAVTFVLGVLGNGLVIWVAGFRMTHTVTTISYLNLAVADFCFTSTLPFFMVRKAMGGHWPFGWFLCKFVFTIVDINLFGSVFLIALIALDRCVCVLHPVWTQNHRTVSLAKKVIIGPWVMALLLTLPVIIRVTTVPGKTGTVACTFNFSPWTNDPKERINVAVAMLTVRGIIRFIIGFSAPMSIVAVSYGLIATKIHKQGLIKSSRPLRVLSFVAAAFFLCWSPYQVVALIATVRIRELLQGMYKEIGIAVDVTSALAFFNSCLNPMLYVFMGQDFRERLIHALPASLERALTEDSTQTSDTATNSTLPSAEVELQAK
Method in brief: as §1

[5] = test system: human polymorphonuclear neutrophils (hPMN); test: Ca2+ flux assay in human neutrophils; conditions: for EC50: Homo sapiens, Polymorphonuclear neutrophil, read-out: hPMN EC50
Method in brief: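 Neutrophils from healthy donors' blood, purified by dextran sedimentation, Histopaque 1077 gradient and hypotonic red-cell lysis (>95% pure, >98% viable). Cells in HBSS− with 10 mM HEPES were loaded with Fluo-4 AM (1.25 µg/mL final) for 30 min at 37 °C, then plated at 2 × 10^5 cells/well. Fluorescence (485/538 nm) read every 5 s for 240 s at room temperature. Peak change normalized to 5 nM fMLF. EC50 from 5–6-point nonlinear regression, three experiments.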

[6] = test system: mouse polymorphonuclear neutrophils (mPMN); test: Ca2+ flux assay in mouse neutrophils; conditions: for mPMN Efficacy: % of the response induced by 5 nM WKYMVm; for EC50: read-out: mPMN EC50
Method in brief: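 Neutrophils taken from BALB/c mouse tibia and femur bone marrow. Isolated on a 45/50/55/62/81% Percoll gradient (1600g, 30 min, 10 °C), then Histopaque 1119 to remove red cells, and kept in HBSS−. Ca2+ fluorescence (485/538 nm) monitored every 5 s for 240 s at room temperature after compound addition. Maximal change over baseline normalized to 5 nM WKYMVm. EC50 from 5–6-point nonlinear regression, three independent experiments.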

[7] = molecular target: T4, mouse Fpr2 (Mus musculus, UniProt O88536); test: Ca2+ flux assay in mFpr2-RBL cells
T4 sequence (O88536 1-351): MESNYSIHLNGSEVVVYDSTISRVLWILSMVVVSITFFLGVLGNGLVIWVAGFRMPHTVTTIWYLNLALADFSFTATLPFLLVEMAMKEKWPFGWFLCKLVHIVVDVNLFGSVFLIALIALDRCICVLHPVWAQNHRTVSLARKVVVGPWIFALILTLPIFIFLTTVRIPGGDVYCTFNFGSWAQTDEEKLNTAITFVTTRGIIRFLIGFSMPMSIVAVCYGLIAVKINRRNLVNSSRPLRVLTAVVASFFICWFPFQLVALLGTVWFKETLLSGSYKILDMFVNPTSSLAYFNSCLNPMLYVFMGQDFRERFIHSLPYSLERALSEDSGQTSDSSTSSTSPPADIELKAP
Method in brief: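 RBL-2H3 cells stably expressing mouse Fpr2, grown in DMEM with 20% FBS, 10 mM HEPES and G418. Fluo-4 AM loaded (1.25 µg/mL final, 30 min, 37 °C, dark) in HBSS− with HEPES, then resuspended in HBSS with HEPES at 2 × 10^5 cells/well. Fluorescence (485/538 nm) read every 5 s for 240 s at room temperature. Peak rise over baseline was taken and EC50 fitted from 5–6-point curves. Mean of three experiments.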

[8] = molecular target: T5, mouse Fpr1 (Mus musculus, UniProt P33766); test: Ca2+ flux assay in mFpr1-RBL cells; conditions: for mFpr1-RBL Efficacy: % of the response induced by 5 nM WKYMVm
T5 sequence (P33766 1-364): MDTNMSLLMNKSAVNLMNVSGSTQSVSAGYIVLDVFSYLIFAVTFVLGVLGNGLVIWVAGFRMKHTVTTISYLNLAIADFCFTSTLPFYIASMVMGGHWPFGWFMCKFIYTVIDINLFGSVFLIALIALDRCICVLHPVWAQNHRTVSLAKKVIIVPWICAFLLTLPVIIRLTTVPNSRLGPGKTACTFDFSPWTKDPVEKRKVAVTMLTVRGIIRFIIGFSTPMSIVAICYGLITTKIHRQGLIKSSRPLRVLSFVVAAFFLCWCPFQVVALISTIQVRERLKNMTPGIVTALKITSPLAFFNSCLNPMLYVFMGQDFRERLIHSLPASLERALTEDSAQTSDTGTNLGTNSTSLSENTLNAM
Method in brief: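 RBL-2H3 cells carrying mouse Fpr1 were grown in DMEM with 20% FBS, 10 mM HEPES and G418 (250 µg/ml). Cells were loaded with Fluo-4 AM (1.25 µg/mL final, 30 min, 37 °C, dark) and plated at 2 × 10^5 cells/well. Fluorescence (485/538 nm) was read every 5 s for 240 s at room temperature after compound addition. Maximal rise over baseline normalized to 5 nM WKYMVm. EC50 from 5–6-point nonlinear fits, three experiments.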

[9] = Mus musculus, Polymorphonuclear neutrophil
[10] = % of the response induced by 5 nM WKYMVm
[11] = % of the response induced by 5 nM fMLF

| Compound | Emax [1] | EC50 [2] | FPR3-HL60 Efficacy [2] | EC50 [3] | Emax [4] | EC50 [5] | EC50 [4] | mPMN Efficacy [6] | EC50 [6, 9] | EC50 ([1]; FPR2-HL60 EC50, Ca2+ flux) | also measured |
| --- | --- | --- | --- | --- | --- | --- | --- | --- | --- | --- | --- |
| COc1cccc(Nc2c(C(C)=O)c(C)nn(CC(=O)Nc3ccc(Br)cc3)c2=O)c1 [Compound 8a, 2-[4-Acetyl-5-(3-methoxyphenylamino)-3-methyl-6-oxopyridazin-1(6H)-yl]-N-(4-bromophenyl)acetamide] | 60% | 210 ± 44 nM | 150% | 2200 ± 510 nM | 185% | 36 ± 7 nM | – | – | – | – | – |
| CCCCC(=O)c1c(C)nn(CC(=O)Nc2ccc(Br)cc2)c(=O)c1Nc1cccc(OC)c1 [Compound 8d, N-(4-Bromophenyl)-2-[5–(3-methoxyphenylamino)-3-methyl-6-oxo-4-pentanoylpyridazin-1(6H)-yl]acetamide] | – | – | – | – | 45% | 8000 ± 2600 nM | 15600 ± 2600 nM | 105% | 24100 ± 6100 nM | – | – |
| COc1cccc(Nc2c(-c3ccn(C)n3)c(C)nn(CC(=O)Nc3ccc(Br)cc3)c2=O)c1 [Compound 27a, N-(4-Bromophenyl)-2-[5-(3-methoxyphenylamino)-3-methyl-4-(1-methyl-1H-pyrazol-3-yl)-6-oxo-6H-pyridazin-1-yl]acetamide] | 90% | – | – | 1100 ± 220 nM | 130% | 590 ± 210 nM | 3600 ± 280 nM | – | – | 590 ± 180 nM | – |
| CCC(=O)c1c(C)nn(CC(=O)Nc2ccc(Br)cc2)c(=O)c1Nc1cccc(OC)c1 [Compound 8b, N-(4-Bromophenyl)-2-[5-(3-methoxyphenylamino)-3-methyl-6-oxo-4-propionylpyridazin-1(6H)-yl]acetamide] | 190% | – | – | – | 130% | 5500 ± 1600 nM | 2700 ± 800 nM | 75% | 8400 ± 2600 nM | 780 ± 100 nM | – |
| Cc1nn(CC(=O)Nc2ccc(Br)cc2)c(=O)c(N)c1-c1ccn(C)n1 [Compound 26, 2-[5-Amino-3-methyl-4-(1-methyl-1H-pyrazol-3-yl)-6-oxopyridazin-1(6H)-yl]-N-(4-bromophenyl)acetamide] | 40% | – | – | – | 75% | 3500 ± 320 nM | 2900 ± 140 nM | 45% | 5600 ± 2400 nM | 1900 ± 710 nM | – |
| COc1cccc(Nc2c(C(=O)C3CCCC3)c(C)nn(CC(=O)Nc3ccc(Br)cc3)c2=O)c1 [Compound 8e, N-(4-Bromophenyl)-2-[4–cyclopentanecarbonyl-5-(3-methoxyphenylamino)-3-methyl-6-oxopyridazin-1(6H)-yl]acetamide] | 60% | – | – | – | 110% | 1700 ± 400 nM | 1600 ± 400 nM | 120% | 15900 ± 4900 nM | 10500 ± 2100 nM | – |
| C=Cc1c(C)nn(CC(=O)Nc2ccc(Br)cc2)c(=O)c1Nc1cccc(OC)c1 [Compound 15, N-(4-Bromophenyl)-2-[5-(3-methoxyphenylamino)-3-methyl-6-oxo-4-vinylpyridazin-1(6H)-yl]acetamide] | 105% | 6000 ± 2100 nM | 75% | 1200 ± 240 nM | 120% | 840 ± 180 nM | 230 ± 70 nM | 30% | 22800 ± 6400 nM | 110 ± 14 nM | – |
| Cc1nn(CC(=O)Nc2ccc(Br)cc2)c(=O)c(N)c1C(=O)C=CN(C)C [Compound 24] | 50% | – | – | – | 120% | 9300 ± 2300 nM | 5100 ± 1700 nM | 50% | 13500 ± 3700 nM | 5700 ± 2300 nM | EC50 [7]: 9400 ± 2700 nM; mFpr2-RBL Efficacy [7, 10]: 65%; EC50 [8]: 6700 ± 2100 nM; mFpr1-RBL Efficacy [8]: 55% |
| 1-[(4-Bromophenylcarbamoyl)-methyl]-5-(3-methoxyphenylamino)-1,6-dihydro-3-methyl-6-oxopyridazine-4-carboxylate [Compound 20] | – | – | 75% | – | – | – | – | 100% | – | – | mFpr1-RBL Efficacy [8]: 50%; EC50 ([8]; read-out: mFpr1-RBL EC50, Ca2+ flux, RBL cells transfected with mouse Fpr1): 4700 ± 1300 nM; FPR2-HL60 Efficacy [1, 10]: 115%; EC50 ([1]; read-out: FPR2-HL60 EC50, Ca2+ flux): 3100 ± 780 nM; EC50 ([2]; read-out: FPR3-HL60 EC50, Ca2+ flux, HL-60 cells transfected with FPR3): 17100 ± 4300 nM; FPR1-HL60 Efficacy [4, 11]: 130%; EC50 ([4]; read-out: FPR1-HL60 EC50, Ca2+ flux, HL-60 cells transfected with FPR1): 600 ± 100 nM; hPMN Efficacy [5, 11]: 155%; EC50 ([6]; Ca2+ flux, mouse bone marrow neutrophils): 1000 ± 340 nM |
| CCc1c(C)nn(CC(=O)Nc2ccc(Br)cc2)c(=O)c1Nc1cccc(OC)c1 [Compound 13a, N-(4-Bromophenyl)-2-[4-ethyl-5-(3-methoxyphenylamino)-3-methyl-6-oxopyridazin-1(6H)-yl]acetamide] | 35% | 460 ± 14 nM | 35% | – | 185% | 340 ± 110 nM | 180 ± 4 nM | – | – | 61 ± 22 nM | – |
